According to ChEMBL document CHEMBL4513216, “Probing the Open Global Health Chemical Diversity Library for Multistage-Active Starting Points for Next-Generation Antimalarials” (ACS Infect Dis, 2020):

Experiment: Toxicity liver stage against HepG2, at 10uM
Assay type: cell-based
Design: test concentration 10 uM, cell line HepG2-A16-CD81EGFP
Settings: human, HepG2-A16-CD81EGFP cells; read-out: INHIBITION
Summary of the method: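 Uninfected HepG2-A16-CD81EGFP cells, 3 × 10^3 per well, 1536-well, plated on prespotted compound at 10 μM final, parasite-free screening media added to match infected plates; puromycin 10 μM positive, DMSO 0.5% negative; run in parallel with 48 h PbLuc assay at 37 °C, 5% CO2; viability by CellTiter-Glo luminescence, normalized to controls.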

Compound	cytotoxicity at 10 µM [%]
Cc1ccccc1-c1cc(C(=O)N2CCn3c(C)nnc3C2)[nH]n1	-5.82
CN(Cc1cncs1)C1CCN(C(=O)OC(C)(C)C)CC1	5.94
CC(C)(C(=O)NCCS(N)(=O)=O)c1cccc(Br)c1	-8.35
CC(NC(=O)NCc1ccoc1)c1ccc2c(c1)CC(=O)N2 (stereo unspecified)	-1.82
N#Cc1cn[nH]c1NCc1cc(Br)ccc1O	-7.29
CCCN1CCN(S(=O)(=O)c2ncn(C)c2Cl)CC1	9.97
Cn1nccc1C(=O)N1CCN(C(=O)C2CCC2)[C@@H]2CS(=O)(=O)C[C@@H]21	4.86
CC(C)NCc1nc(-c2ccc3c(c2)OCO3)c[nH]1	6.24
CCOC(=O)N1CC(=O)N(Cc2cccc(OC)c2OC)CC(O)C1 (stereo unspecified)	-3.66
O=C(CN1CCOC(CNc2cccnn2)C1)N1CCCCC1 (stereo unspecified)	5.18
Cc1ccc(N2CCCc3sc(C(=O)NCC4CCCO4)nc32)nn1 (stereo unspecified)	-1.19
COc1c(Br)c(CC2CC(CO)=NO2)c(Br)c2c1OCO2 (stereo unspecified)	6.97
CNC(=O)CN1CCC(NC(=O)N(C)Cc2c(C)noc2C)CC1	2.1
C[C@@H]1CN(Cc2cn(C)nc2-c2ccccc2F)C[C@H](C)O1	-1.43
Cc1ncnc2c1CCN(Cc1nccs1)CC2	9.91
C=C(C)COc1cccc(C(=O)N(C)C(C)c2c(C)n[nH]c2C)c1 (stereo unspecified)	2.8
Cc1cnn(CC2CCCCN2C(=O)c2cccnc2N(C)C)c1 (stereo unspecified)	-7.37
OCC1(O)CCN(Cc2noc(-c3ccccc3)n2)CC1	-0.0739
COc1cccc(CN2CCCCC2Cn2nc(C)nc2C)c1 (stereo unspecified)	-11.5
COCCCNC(=O)CN(C)Cc1ccc(F)cc1Cl	-7.33
Cc1cccc(CN2C[C@@H]3OCCN(c4cnccn4)[C@@H]3C2)n1	5.25
Cc1nc(C)n(CC2CN(CCOc3ccccc3F)CCO2)n1 (stereo unspecified)	-1.44
Cn1c(CN2CCCC2)nnc1C1CCCN(C(=O)C2CCOCC2)C1 (stereo unspecified)	-17

Compound	cytotoxicity at 10 µM [%]
CC(O)CN1CCN(C(=O)c2cnn(-c3ccccc3Cl)c2)CC1 (stereo unspecified)	-8.9
O=C1C(N2CC[C@@H](O)C2)CCCN1Cc1cccc(C(F)(F)F)c1 (stereo partly specified)	1.22
CN(Cc1cc2n(n1)CCN(C(=O)c1cccnc1)C2)Cc1nccs1	1.2
CCC(CC)(CNC(C)=O)NC(C)c1ccccc1 (stereo unspecified)	4.99
O=C(NCC1CN(c2ncccn2)Cc2nccn2C1)c1cccnc1 (stereo unspecified)	-143
Cc1cc(N(C)C)nc(N2CCN(C(C)c3nc(C)no3)CC2)n1 (stereo unspecified)	2.33
COC(=O)c1ccc(N2CCN(C(=O)c3ccncc3)C(C)C2)cc1 (stereo unspecified)	-6.38
Cc1ccc(CN2C[C@H](OCC3CCOCC3)[C@H]3COC[C@H]32)o1	-4.58
Cc1nonc1NC(=O)c1ccc(F)c(COCC2CC2)c1	18.6
Cc1ccc(C2CCCN(S(C)(=O)=O)C2)nc1 (stereo unspecified)	2.32
CC(C)(N)C(=O)N1CCCC(C(=O)c2ccc(C(C)(C)C)cc2)C1 (stereo unspecified)	-1.1
Cc1cc(CS(=O)(=O)c2ccccc2)no1	10.5
O=C(NCCO)C1(CC2CC(c3ccc(F)cc3)=NO2)CCOCC1 (stereo unspecified)	-2.55
NCC1CCCCN1C(=O)Cc1cccc(Br)c1 (stereo unspecified)	0.907
CC(C)NC(=O)N1CCc2ncc(CN3CCOCC3)n2CC1	6.28
O=C(Nc1ccc(-n2cccn2)cc1)N1CCOCC(O)C1 (stereo unspecified)	-46.8
O=C(CNc1cc(-n2cnnn2)ccc1F)NCc1ccccc1	-6.2
COc1ccccc1CN1C[C@@H](F)[C@@H](OCc2nc3ccccc3[nH]2)C1	9.55
CCc1cc(N[C@H](C(N)=O)[C@@H](C)CC)n2nccc2n1	2.99
COCCN(C)C(=O)c1nc2c(s1)CCCN2c1ccc(C)nn1	-2.4
CC(C)c1nc2n(n1)CC(NCC(=O)N(C)Cc1cccs1)CC2 (stereo unspecified)	-10.2
CC(=O)N1N=C(c2cccs2)OC1C(=O)Nc1ccc(C(C)C)cc1 (stereo unspecified)	-12.7
COc1ccccc1Oc1cncc(C2CCCN(C)C2)n1 (stereo unspecified)	-3.8

Compound	cytotoxicity at 10 µM [%]
O=C(NCCNc1cc(N2CCCC2)ncn1)c1cnccn1	-46.3
Cc1ccc([C@@H]2CN(C(=O)CCc3cc(Cl)no3)C[C@H]2N(C)C)cc1	6.74
O=C(O)CCCC(=O)Nc1cnn(COc2ccc(F)cc2Cl)c1	8.69
Oc1ccc(-c2c(-c3ccccc3)ncn2C2CCNC2)cc1 (stereo unspecified)	-45.3
CC(=O)Nc1ccc(Cl)c(C(=O)N(C)C(C)c2nccs2)c1 (stereo unspecified)	-42.8
CCOC(C)c1nc(Cn2cccn2)cs1 (stereo unspecified)	1.04
C/C=C(\C)CN(CCN1CCOCC1)Cc1ccco1	11.1
CCNc1cc2c(nn1)CCN(C(=O)c1cc3nc(C)ccc3o1)C2	-3.85
Cn1cc(C2CCCN2Cc2cscn2)cn1 (stereo unspecified)	4.24
CCOC(=O)[C@@H]1[C@@H](c2ccccc2)CN2CCN(C(=O)C3CC3)C[C@H]12	-0.973
CC(C)OCCN1CCC(C(=O)c2cc(F)ccc2F)CC1	-8.63
CCc1[nH]c2c(CNC(=O)C3CCCN(C)C3)cc(C)cc2c1C (stereo unspecified)	-15.6
CCS(=O)(=O)Nc1ccc2c(c1)OCC(C)(C)C(=O)N2C	-17.2
CN(C)c1ccc(CNC(=O)NCCc2cccs2)cn1	-2.8
Cc1ncc(C(=O)NCCNc2ncnc3sccc23)s1	27.6
CS(=O)(=O)Cc1noc(CN(Cc2ccco2)c2ccccc2)n1	-8.3
Cc1nn(C)c(N2CCOCC2)c1CNC1CCS(=O)(=O)C1 (stereo unspecified)	-3.99
COCc1nc(Cn2ncn3cccc3c2=O)no1	-8.98
CC(C)c1cc(C(=O)N2CCCC(c3cc(=O)nc4n3CCC4)C2)no1 (stereo unspecified)	0.983
Cc1cc(=O)[nH]c(CCNC(=O)C(c2ccc(F)cc2)N(C)C)n1 (stereo unspecified)	-9.78
CC(=O)N1CC(c2ncn(C(C)C)n2)c2cc(C(=O)NC(C)C)ccc21 (stereo unspecified)	8.22
COc1cc(N2CCCC(CO)(Cc3ccccc3F)C2)ncn1 (stereo unspecified)	45.7
CCC(C)(C)NC(=O)c1scnc1Cl	-0.47

Compound	cytotoxicity at 10 µM [%]
CNCCc1nc2cc(F)ccc2[nH]1	22
CC(C)OCCSCCn1nc2ccccn2c1=O	3.36
CC(c1ncc(C(C)(C)C)o1)N1CCN(Cc2ccncc2)CC1 (stereo unspecified)	-12.3
O=C([C@@H]1CCO[C@@H]2CCN(Cc3ccc(F)cc3)C[C@H]21)N1CCCCO1	11.9
Cc1ccc(O)c(CNCC2CCCN2c2cccnn2)n1 (stereo unspecified)	-7.92
CCc1nnc2n1CCN(C=C1NN=C(c3occc3C)O1)C2	-10
Cc1cc(CNC(=O)Nc2ccc(C(=O)NC3CC3)cc2)no1	-0.396
COCCOC(=O)N1C[C@@H]2CC[C@H]1CN(C1Cc3ccccc3C1)C2	1.06
CC1CN(S(=O)(=O)c2ccc(F)cc2F)c2cccnc2O1 (stereo unspecified)	2.02
CCc1nnc(CNc2ccc(CC(=O)N3CCSCC3)cc2)o1	7.37
O=C(c1ccncc1F)N1C[C@@H]2OCCN(CC3CC3)[C@@H]2C1	-141
Cn1cc(CN2CCC(c3cc(COc4ccc(Cl)cc4)[nH]n3)C2)cn1 (stereo unspecified)	0.0085
CN(C)C(=O)N1CC2(CCN(S(=O)(=O)C3CC3)CC2)c2ccccc21	-110
CCC(CO)N(Cc1ccccn1)C(=O)c1ccc(CSC)o1 (stereo unspecified)	-5.06
O=C(NCC1(COc2cnccn2)C[C@@H](O)[C@@H](O)C1)C1CC1 (stereo partly specified)	7.92
O=C(NC1CC1)c1cnc(-c2noc3cc(N4CCCCC4)ccc23)s1	46
FC(F)(F)Cn1ccnc1CNCC1CCCN1c1cccnn1 (stereo unspecified)	-26.6
O=S(=O)(C1CC1)N1CC[C@H]2OCC[C@@]2(COc2ncccc2F)C1	-150
CC(C)(C)NC(=O)CCOc1cccc(F)c1	-4.95
CCc1noc(CN(C)Cc2cc(Br)ccc2OC)n1	3.91
CCS(=O)(=O)NCCCNc1cc(N2CCCC2CO)ncn1 (stereo unspecified)	2.2
Cc1csc2c(C3CCCN(C(=O)CCCn4cncn4)C3)nc(C)n12 (stereo unspecified)	7.69
Cc1ccoc1C(=O)NCCOc1ncc(Cl)cc1Cl	3.02

Compound	cytotoxicity at 10 µM [%]
Cc1nc(-c2ccccc2)ccc1C(=O)N1CCn2c(C)nnc2C1	4.01
NS(=O)(=O)CC1CCCN(C(=O)CCCC2CCCC2)C1 (stereo unspecified)	15.8
Cn1cc(C(=O)NCCc2ccc(OC3CCCC3)cc2)ccc1=O	-2.51
N#Cc1cccnc1N1CCCC(CO)(CCOc2ccccc2)C1 (stereo unspecified)	3.04
COc1cccc2c1OCC(C(=O)NCCc1nnc(N)s1)C2 (stereo unspecified)	-33.4
CN1CCC(N2CCC[C@H]2c2nc(-c3cncnc3N)no2)CC1	-5.33
CCN(C)Cc1n[nH]c(=O)n1-c1ccc(C)c(C)c1	6.27
Cc1ccc(NC2CCN(C(=O)CCNS(C)(=O)=O)CC2)nn1	-5.58
CCOc1cccc(COC(=O)c2cscn2)n1	-0.262
Cc1occc1C(=O)N1CCCC2(CCN(CCN3CCCC3)C2=O)C1 (stereo unspecified)	-9.18
O=C(C1CC=CC1)N1CC[C@@H]2O[C@@H](COCC3CCOCC3)CC[C@@H]21	5.51
CC(C)NC(=O)c1cccc(NC(=O)CCCc2nc(C(C)C)no2)c1	5.51
NC1CCN(S(=O)(=O)c2ccc(C(=O)N3CCSCC3)cc2)C1 (stereo unspecified)	7.1
Cc1noc(C)c1CNC(=O)c1ccc(NC2CC2)nc1	-3.91
Cc1ccc(SCCN(C)C(=O)c2cn(CCN)nn2)cc1	-4.7
CCc1nccn1C1CCCN(C(=O)c2cnc[nH]2)C1 (stereo unspecified)	2.52
Cc1cnn(C2CCCN(C(=O)c3cccc(Cn4ccnc4)c3)C2)c1 (stereo unspecified)	-1.03
O=C(NC1CC1)[C@@H]1CCO[C@@H]2CCN(CC3CCC3)C[C@@H]21	-101
O=C(CCc1nc(Cl)n[nH]1)N1C[C@@H](CN2CCCCCC2)[C@@H](CO)C1	0.152
